HEK293 NFkB inh = inhibitors of the PMA/ionomycin-induced NF-kB reporter in HEK293 cells; HEK-293 NF-kB luciferase reporter, luminescence; inhibition, % at 3 µM; hit rate 0.21% among 62,000; AID 465;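 active = inhibition above the mean of all tested compounds plus 3 SD, cut at about 40% in these data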;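 also: 0% = stimulated DMSO wells and 100% = 10 µM reference inhibitor 5653914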
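Signal: luciferase luminescence; Material: HEK-293 cells with stable firefly luciferase reporter driven by four HIV NF-kB elements; Probe or stimulus: PMA with ionomycin; Replication: tested once; Times: 1 h compound pretreatment, then 16 h stimulation at 37 °C, 5% CO2; Benchmarks: DMSO and 10 µM reference inhibitor; Evaluation: per-plate % inhibition versus controls.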
BAP1 block = inhibitors of human BAP1 deubiquitinase; recombinant BAP1, Ub-AMC hydrolysis fluorescence kinetic; active compounds read low; calls only at 20 µM; Q92560; hit rate 0.48% among 72,000;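 active = activity remaining at or below 50% of control, provided the compound also passes the data quality filters; inactive = the rest, including low values that fail the filters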;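 also: 100% = DMSO wells rate and 0% = substrate alone blank rate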
M1 ag = activates the M1 muscarinic receptor. CHO-M1 cells, Fluo-4 calcium fluorescence, agonist mode; active compounds read high. B-score at 10 µM. hit rate 3% among 64,000;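 active = fluorescence rise, raw or as B-score row- and column-corrected plate score, outside the 99.7% band of its plate's samples, either direction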
JNK3 blocker = blocks human JNK3 kinase activity; hit rate 0.61% among 60,000; purified JNK3 kinase activity, HTS; P53779; inhibition, % at 8 µM; in the data active = inhibition above about 17%;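 also: 0% = DMSO and 100% = reference inhibitor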
Her2 expr inh = Her2 kinase expression inhibition. P04626. SKBR-3 HER2 protein level, AlphaScreen, 18-24 h; active compounds read low. HER2 level % of control, % at 10 µM. hit rate 0.69% among 65,000. AID 645;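 active = HER2 level under 5% of the carrier-only control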;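 also: 100% = DMSO carrier and 0% = 500 nM PU-H71 HSP90 inhibitor; lower value means stronger loss of Her2 protein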
M1 antagonist = M1 muscarinic receptor (rat) antagonism; P08482; CHO-M1 cells, Fluo-4 calcium, ACh EC80 antagonist mode; active compounds read low; hit rate 3.4% among 64,000; B-score at 10 µM;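 active = calcium fluorescence response, raw or row-and-column corrected B-score, differing from the plate sample mean either way at a set confidence level, mostly lower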
Target sequence (P08482 whole entry, looked up): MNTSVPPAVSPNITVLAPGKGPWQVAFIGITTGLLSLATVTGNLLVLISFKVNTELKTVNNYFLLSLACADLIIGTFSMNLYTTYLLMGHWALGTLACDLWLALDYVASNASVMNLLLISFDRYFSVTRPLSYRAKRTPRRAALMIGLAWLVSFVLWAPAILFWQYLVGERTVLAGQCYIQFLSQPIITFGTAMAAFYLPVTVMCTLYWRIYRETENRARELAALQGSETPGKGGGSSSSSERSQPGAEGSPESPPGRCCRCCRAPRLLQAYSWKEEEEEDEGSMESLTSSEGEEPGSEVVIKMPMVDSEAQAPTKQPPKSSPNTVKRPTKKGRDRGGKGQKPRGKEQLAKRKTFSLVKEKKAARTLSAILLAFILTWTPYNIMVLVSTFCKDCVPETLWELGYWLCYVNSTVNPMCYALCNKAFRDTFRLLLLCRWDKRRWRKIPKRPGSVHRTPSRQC
M1 antag conf = confirmation of rat M1 muscarinic receptor antagonists; shares compounds with M1 antagonist; CHO-M1 cells, Fluo-4 calcium, ACh EC80 antagonism; active compounds read low; calcium response (max-min fluorescence) at 10 µM; hit rate 43% among 1,700; AID 677;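 active = calcium response below the same-plate mean of wells given acetylcholine alone at its 80%-effect dose, minus 3 SD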;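 also: raw fluorescence intensity difference in arbitrary instrument units and not normalized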
mGluR4 antag = acts on human mGluR4 in M1 antagonist selectivity test. shares compounds with M1 antagonist. CHO-mGluR4 calcium flux, Fluo-4 fluorescence, glutamate EC80; active compounds read low. fluorescence response (max-min) at 10 µM. hit rate 0.9% among 1,700;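 active = fluorescence response below the plate's average for near-maximal glutamate wells, less 3 SD of those wells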;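 also: raw unnormalized fluorescence span taken in the window right after glutamate addition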
An asterisk follows results filed as active. Shown are actives, neighbours in structure and some others; about 6.6% of the full set was active somewhere.

How did COc1nccc(Nc2ccccc2)c1C#N do in these assays?
HEK293 NFkB inh: -2; BAP1 block: inactive; M1 ag: -0.24; JNK3 blocker: 3; Her2 expr inh: 79; M1 antagonist: 0.44

How did CN1CCN(CC(=O)n2c3c(c4ccccc42)CCCC3)CC1 do in these assays?
HEK293 NFkB inh: 8; BAP1 block: inactive; M1 ag: 2.4; JNK3 blocker: 2; Her2 expr inh: 73; M1 antagonist: -2.9*; M1 antag conf: 457*; mGluR4 antag: 285

What do the screens show for `COCCn1c(C)cc(C(=O)COC(=O)c2c(C)nn(Cc3ccccc3)c2C)c1C`?
HEK293 NFkB inh: 1; M1 ag: -0.29; Her2 expr inh: 159; M1 antagonist: -0.21

Results for CCOCCCNc1nc(=S)[nH]c2cc(OC)c(OC)cc12 ?
HEK293 NFkB inh: 12; BAP1 block: inactive; M1 ag: -0.34; JNK3 blocker: -5; Her2 expr inh: 75; M1 antagonist: -2.9*; M1 antag conf: 550; mGluR4 antag: 206

Results for CC(C)(C)c1nc2scc(-c3cccs3)c2c(=O)o1 ?
HEK293 NFkB inh: 9; BAP1 block: inactive; M1 ag: -0.38; JNK3 blocker: 5; Her2 expr inh: 84; M1 antagonist: -2.6

What do the screens show for `COc1ccc(C(=O)N2CCN(C(=O)Cc3ccccc3)CC2)cc1OC`?
HEK293 NFkB inh: 22; BAP1 block: inactive; M1 ag: -0.56; JNK3 blocker: 8; Her2 expr inh: 116; M1 antagonist: -3.7*; M1 antag conf: 519; mGluR4 antag: 181

Results for O=C(COC(=O)c1ccccc1Oc1ccccc1)NC1CCS(=O)(=O)C1 (configuration not stated) ?
HEK293 NFkB inh: 10; BAP1 block: inactive; M1 ag: 0.053; JNK3 blocker: 0; Her2 expr inh: 117; M1 antagonist: -1.5*; M1 antag conf: 617; mGluR4 antag: 236

Results for CCN(CC)CCCn1c(=S)[nH]c2ccc(Cl)cc2c1=O ?
HEK293 NFkB inh: 3; BAP1 block: inactive; M1 ag: 0.023; Her2 expr inh: 106; M1 antagonist: -1.4*; M1 antag conf: 596; mGluR4 antag: 239

How did COc1ccc(CCn2c(SCC(=O)Nc3cc(C)on3)nc3ccsc3c2=O)cc1OC do in these assays?
HEK293 NFkB inh: 13; BAP1 block: inactive; M1 ag: 2.9; Her2 expr inh: 109; M1 antagonist: -1.7*; M1 antag conf: 596; mGluR4 antag: 212

Results for COc1ccc(N2CCN(Cc3cc(=O)oc4cc5c(cc34)CCCC5)CC2)cc1 ?
HEK293 NFkB inh: 9; BAP1 block: inactive; M1 ag: 0.46; JNK3 blocker: 3; Her2 expr inh: 93; M1 antagonist: 1.4

What do the screens show for `Cc1ccc(S(=O)(=O)NC(CC(=O)NCc2ccco2)c2ccco2)cc1` (configuration not stated)?
HEK293 NFkB inh: 11; BAP1 block: inactive; M1 ag: -1; JNK3 blocker: -1; Her2 expr inh: 108; M1 antagonist: -4.7*; M1 antag conf: 684; mGluR4 antag: 197

How did O=c1c2ccccc2c2ccccc2c(=O)n1Cc1ccco1 do in these assays?
HEK293 NFkB inh: 12; BAP1 block: inactive; M1 ag: 0.0031; JNK3 blocker: 4; Her2 expr inh: 99; M1 antagonist: 1.9

Results for CCOC(=O)c1c(NC(=O)c2ccc([N+](=O)[O-])cc2)sc(C)c1C ?
BAP1 block: inactive

How did CCn1c(C)nc2cc(S(=O)(=O)N3CCCC3)ccc21 do in these assays?
HEK293 NFkB inh: 17; BAP1 block: inactive; M1 ag: 3.8; JNK3 blocker: 6; Her2 expr inh: 116; M1 antagonist: -1.5

Results for CCN(CCNC(=O)C1CCCN(Cc2nc(-c3ccc(OC)cc3)oc2C)C1)c1ccccc1 (configuration not stated) ?
HEK293 NFkB inh: -9; BAP1 block: inactive; M1 ag: -0.45; JNK3 blocker: 6; Her2 expr inh: 80; M1 antagonist: -1.1

How did COc1ccccc1-c1nn2c(-c3ccco3)nnc2s1 do in these assays?
BAP1 block: inactive; M1 ag: 2.7; JNK3 blocker: 1; Her2 expr inh: 82; M1 antagonist: -0.86

Results for CN(C)c1ccc(C2CC(=O)NC3=C2C(=O)CC(C)(C)C3)cc1 (configuration not stated) ?
HEK293 NFkB inh: 8; BAP1 block: inactive; M1 ag: 0.25; JNK3 blocker: -4; Her2 expr inh: 113; M1 antagonist: -0.042

What do the screens show for `COc1ccc(C(=O)Nc2nnc(Cc3cccs3)s2)cc1OC`?
HEK293 NFkB inh: 27; BAP1 block: inactive; M1 ag: -1.1; JNK3 blocker: 2; Her2 expr inh: 90; M1 antagonist: -17*; M1 antag conf: 621; mGluR4 antag: 244

What do the screens show for `COc1cc2cc(CN(Cc3nnnn3Cc3ccco3)C3CCCCC3)c(=O)[nH]c2cc1OC`?
HEK293 NFkB inh: 18; BAP1 block: inactive; M1 ag: 0.026; JNK3 blocker: -3; Her2 expr inh: 111; M1 antagonist: 0.44

How did CC1(C)CC(=O)C(C=Nc2ccc(O)cc2)=C(O)C1 do in these assays?
HEK293 NFkB inh: 21; BAP1 block: inactive; M1 ag: -0.053; JNK3 blocker: -1; Her2 expr inh: 94; M1 antagonist: -2.2*; M1 antag conf: 644; mGluR4 antag: 249

Results for O=C(c1ccc2nc(N3CCCCC3)sc2c1)N1CCN(Cc2ccc3c(c2)OCO3)CC1 ?
HEK293 NFkB inh: 7; BAP1 block: inactive; M1 ag: -2.1; JNK3 blocker: -4; Her2 expr inh: 66; M1 antagonist: -0.95*; M1 antag conf: 366; mGluR4 antag: 219

How did C=CCN(C1CCCCC1)S(=O)(=O)c1ccc2c(c1)oc(=O)n2C do in these assays?
HEK293 NFkB inh: 3; BAP1 block: inactive; M1 ag: 0.83; JNK3 blocker: 2; Her2 expr inh: 90; M1 antagonist: -4.9*; M1 antag conf: 567; mGluR4 antag: 289

Results for CN(C)C(=O)CSc1nnc(-c2cc(-c3cccs3)nc3ccccc23)o1 ?
HEK293 NFkB inh: 8; BAP1 block: inactive; M1 ag: 1.5; JNK3 blocker: 9; Her2 expr inh: 103; M1 antagonist: -3.7*; M1 antag conf: 565; mGluR4 antag: 207

How did Cc1oc(-c2ccccc2F)nc1CN1CCC(C(=O)NCc2ccco2)CC1 do in these assays?
HEK293 NFkB inh: 11; BAP1 block: inactive; M1 ag: 0.47; JNK3 blocker: 3; Her2 expr inh: 129; M1 antagonist: -3.7*; M1 antag conf: 566; mGluR4 antag: 219

Results for CC1CN(c2ccc(Oc3ccccc3)cc2)c2nc3c(c(=O)n(CC(N)=O)c(=O)n3C)n2C1 (configuration not stated) ?
HEK293 NFkB inh: -5; BAP1 block: inactive; M1 ag: 0.19; JNK3 blocker: -3; Her2 expr inh: 92; M1 antagonist: -0.13
